Results of several laboratories.
Lines come from different studies, so protocols differ.
Cell line: MCF-10A
Observed: cell growth or viability

Compound | test | conditions | IC50 [µM]
Cc1ccc(S(=O)(=O)n2cc(/C=N/NC(=O)c3ccc(C)c(F)c3)c3ccccc32)cc1 | MTT | 48 h | > 50
CCOC(=O)c1c(C)nc2ccc(-c3ccc(F)c(F)c3)cc2c1O | MTT | 48 h | > 100
Cc1ccc(S(=O)(=O)n2cc(/C=N/NC(=O)c3cccc4ccccc34)c3ccccc32)cc1 | MTT | 48 h | > 50
CCOC(=O)c1c(C)nc2ccc(-c3ccc(F)cc3)cc2c1O | MTT | 48 h | > 100
CO[C@H]1[C@H](O[C@H]([C@H]2O[C@@H](n3ccc(=O)[nH]c3=O)[C@H](O)[C@@H]2O)[C@H](NCCCNC(=O)[C@@H](NC(=O)[C@@H](NC(=O)N[C@H](C(=O)O)C(C)C)[C@@H]2CCN=C(N)N2)[C@@H](O)C(C)C)C(=O)O)O[C@H](CN)[C@H]1O | WST-1 |  | > 35
CC(=O)O[C@H]1C(=O)[C@@]2(C)[C@H]([C@H](OC(=O)c3ccccc3)[C@]3(O)C[C@H](OC(=O)[C@H](O)[C@@H](NC(=O)c4ccccc4)c4ccccc4)C(C)=C1C3(C)C)[C@]1(OC(C)=O)CO[C@@H]1C[C@@H]2O | MTT | 48 h | > 100
COc1ccc(C(=O)N/N=C/c2cn(S(=O)(=O)c3ccc(C)cc3)c3ccccc23)cc1 | MTT | 48 h | > 50
CO[C@H]1[C@H](O[C@H]([C@H]2O[C@@H](n3ccc(=O)[nH]c3=O)[C@H](O)[C@@H]2O)[C@H](NCCCNC(=O)[C@@H](NC(=O)[C@@H](NC(=O)N[C@H](C(=O)O)C(C)C)[C@@H]2CCN=C(N)N2)[C@@H](OC(=O)CCCCCCCCCCCCN(O)C(=N)N)C(C)C)C(=O)O)O[C@H](CN)[C@H]1O | WST-1 |  | > 35
CC(C)Cc1ccc([C@H](C)C(=O)O)cc1 | SRB | 72 h | 435
CCOC(=O)c1c(C)nc2ccc(-c3ccc(OCc4ccccc4)c(F)c3)cc2c1O | MTT | 48 h | > 100
CN(C)C(=S)[N-]N=C(c1ccccn1)c1ccccn1.[O]=[V+]=[O] | MTT | 48 h | 19.2
